Screening data: PubChem, several laboratories
Only some compounds are listed: those with a hit (about 2.2% of all), similar ones and a draw of the others.
APJ antagonist = antagonists of human apelin receptor APJ, primary screen, CHO-K1 cells, beta-arrestin complementation, luminescence; AID 2521, 2010; 0.32% of 330,000 active; inhibition, % at 20 µM; P35414;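 active means inhibition above about 40% at 20 µM, limit read from the data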;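 further: cells challenged with 10 nM apelin-13 agonist together with compound; plate controls were apelin-13 plus DMSO wells for no effect and DMSO wells lacking apelin-13 for full effect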
m5-HT2A agonist = mouse Htr2a agonists via beta-arrestin recruitment, primary screen, cell-based, luminescence; AID 624169, 2012; activation, % at 7.6 µM; CHO-K1 mHTR2A beta-arrestin complementation; percent of 30 µM serotonin response; 0.66% of 360,000 active;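 active means activation above a run cutoff, the mean activation of all tested compounds plus 3 SD, cut at about 14% in these data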;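 further: 0% = plate median of compound wells and 100% = 30 µM serotonin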
CXCR6 inh = CXCR6 receptor inhibitors, primary screen, cell-based, beta-arrestin, luminescence, CHO-K1 PathHunter, 1536-well | C-X-C chemokine receptor type 6 (Homo sapiens), O00574 | inhibition, % at 20 µM | 0.36% of 360,000 active | AID 602244, 2012; in the data active means inhibition above about 34%, passing the limit was not always enough;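 further: antagonist mode with CXCL16 agonist at 10 nM final; 0% = 10 nM CXCL16 with DMSO and 100% = unstimulated wells without agonist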
APJ agonist = agonists of human apelin receptor APJ, primary screen, CHO-K1 cells, PathHunter beta-arrestin, luminescence; activation, % at 20 µM; 0.11% of 330,000 active; 0% DMSO wells, 100% apelin; P35414; AID 2520, 2010;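 active means activation more than six SD over the plate average, tested at 20 µM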;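 further: 0% = DMSO alone and 100% = apelin-13 at 10 nM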
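Assay system: CHO-K1 APJ beta-arrestin complementation cell line / Compound: single test compound dose, 20 µM final, 1% DMSO / Times: overnight seeding, 90 min compound at 25 °C, 1 h detection / Technique: beta-gal luminescence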
CCR6 antagonist = CCR6 receptor antagonists, primary screen, cell-based, CHO-K1, luminescence, beta-arrestin, uHTS. C-C chemokine receptor type 6 (Homo sapiens), P51684. 0.49% of 340,000 active. CHO-K1 CCR6 PathHunter beta-arrestin, CCL20-stimulated. AID 493098, 2011. inhibition, % at 20 µM;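 active means compounds whose inhibition of the agonist-driven luminescence signal at 20 µM reaches about 50%, limit read from the data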;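 further: cells stimulated with CCL20 at 14 nM final; plate controls were DMSO with CCL20 for no effect and DMSO without agonist for full effect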
EBI2 antag = EBI2 receptor antagonists, beta-arrestin recruitment, primary screen, cell-based, luminescence, 7a,25-OHC stimulation, uHTS. inhibition, % at 5 µM. 7a,25-OHC stimulated. 0.81% of 360,000 active. G-protein coupled receptor 183 (Homo sapiens), P32249. AID 651636, 2012; in the data active means inhibition above about 38%;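 further: enzyme fragment complementation signal reports receptor beta-arrestin coupling in cells; 0% = agonist plus DMSO wells and 100% = wells without agonist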
Target sequence (P32249 whole entry, looked up, the tested form may be a part): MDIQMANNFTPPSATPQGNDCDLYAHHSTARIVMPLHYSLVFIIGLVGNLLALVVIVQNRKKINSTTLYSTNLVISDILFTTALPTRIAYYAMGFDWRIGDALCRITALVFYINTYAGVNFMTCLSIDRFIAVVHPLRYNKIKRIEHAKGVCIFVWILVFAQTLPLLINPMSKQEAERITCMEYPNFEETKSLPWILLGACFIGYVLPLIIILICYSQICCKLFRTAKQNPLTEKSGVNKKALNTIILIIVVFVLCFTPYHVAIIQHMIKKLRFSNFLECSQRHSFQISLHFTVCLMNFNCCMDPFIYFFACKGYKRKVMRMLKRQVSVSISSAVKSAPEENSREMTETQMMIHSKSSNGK
APJ antag confirm = APJ antagonists blocking beta-arrestin recruitment, confirmation, cell-based, luminescence, single concentration, uHTS hits; shares compounds with APJ antagonist; antagonist mode; inhibition, % at 20 µM; 66% of 950 active; AID 2766, 2010; in the data active means inhibition above about 50%
The depositor's hits bear a star; . = no result given.

SMILES	APJ antagonist	m5-HT2A agonist	CXCR6 inh	APJ agonist	CCR6 antagonist	EBI2 antag	APJ antag confirm
CCOc1cc([N+](=O)[O-])cc(/C=N/NC(=O)c2c(-c3ccccc3)noc2C)c1O	41*	-7	14	-11	27	12	25
O=C1c2cccc3c(Nc4ccccc4Cl)c([N+](=O)[O-])cc(c23)C(=O)N1CCO	53*	4	40*	-7	65*	13	84*
COc1ccc(-c2cn3c(C)c(C(=O)Nc4ccncc4)sc3n2)cc1	0	2	-16	8	3	12	.
CCCCNC(=O)c1cccc2c(=O)c(C)c(-c3ccccc3)oc12	2	0	-2	-2	19	18	.
CCOC(=O)C1(C)CCN1C(=O)c1cccc(C(F)(F)F)c1 (centres undefined)	.	5	1	.	.	-5	.
CN(C)c1ccc(N=Nc2ccc(S(=O)(=O)O)cc2)c2ccccc12	41*	-5	42*	-8	62*	12	92*
CCCCOc1ccc(C(=O)N/C(=C/C=C/c2ccccc2)C(=O)NCCO)cc1	43*	8	-4	-2	9	1	-14
N#CC(c1ccccc1)c1ccc2c(C(F)(F)F)cc(C(F)(F)F)nc2n1 (centres undefined)	42*	3	23	-5	53*	-20	88*
CCCC(=O)N1CCC1(C)C(=O)Nc1ccc2c(c1)CCN2C(C)=O (centres undefined)	.	1	-2	.	.	-5	.
C/C(=N\NC(=S)Nc1cccc(C)c1)c1ccccc1	44*	-3	33	-6	53*	26	91*
COc1cccc(N2CC(C)Cn3c2nc2c3c(=O)[nH]c(=O)n2C)c1 (centres undefined)	46*	-6	44*	-6	41	17	79*
O=C(NCCc1cnc[nH]1)c1cccs1	43*	2	5	-4	7	-7	33
N#C/C(=N/Nc1ccccc1[N+](=O)[O-])C(N)=S	40*	-5	18	-9	36	-3	105*
CCCc1nc2c3ccccc3ccn2c1CC1CCCCC1	.	0	9	.	.	13	.
Cc1cc(C)nc(NNS(=O)(=O)c2ccc(F)c(Cl)c2)n1	53*	1	21	-22	42	30	109*
O=C(C1CCN(S(=O)(=O)c2cnc[nH]2)CC1)N1CCn2c1nc1ccccc12	61*	-1	56*	-14	67*	35	101*
COc1ccc(N2CCOCC2)c(NC(=O)c2ccc3c(c2)OCO3)c1	51*	0	1	-1	20	-4	30
Cc1ccc(O)c(C=Nc2cc(C)ccc2O)c1	-30	-1	-8	3	11	-19	.
Cc1nnsc1C(=O)NNc1ccc(C(C)(C)C)cc1	59*	2	-4	-15	10	16	146*
COc1ccc(S(=O)(=O)NNc2nc(C)cc(C)n2)cc1Br	54*	4	21	-18	30	7	52*
COc1ccc(-c2csc(NC(=S)NC(=O)c3cc4ccccc4o3)n2)cc1Br	45*	-6	5	-3	41	-3	9
CC(=O)OCC1OC(n2cc(F)c(=O)[nH]c2=O)C(OC(C)=O)C1OC(C)=O (centres undefined)	6	6	-5	-4	14	-11	.
CC(C)=CCC[C@H](C)C[C@@H]1Cc2[nH][nH]c(=O)c2[C@@H](c2ccc(F)cc2)O1	.	-3	-8	.	.	1	.
CN(C)c1ccc2nc3ccc(=[N+](C)C)cc-3sc2c1	45*	-10	18	-6	36	11	33
Cc1ccc(S(=O)(=O)N2CCOCC2)cc1NC(=O)COC(=O)C1=COCCO1	23	0	-4	-4	0	-9	.
SMILES	APJ antagonist	m5-HT2A agonist	CXCR6 inh	APJ agonist	CCR6 antagonist	EBI2 antag	APJ antag confirm
CCNC(=O)C(=O)Nc1cc2c3c(c1)CCC(=O)N3CCC2	5	-1	3	1	1	-12	.
C=CCN1[C@@H](Cc2ccccc2)COCCS1(=O)=O	.	0	-1	.	-4	-1	.
CCOC(=O)C1=C(C)N=c2s/c(=C/c3cccc([N+](=O)[O-])c3O)c(=O)n2C1c1ccc(OC)cc1OC (centres undefined)	57*	-1	41*	-7	64*	-5	98*
CN1/C(=C\C=C2/SC(=S)N(CC(=O)O)C2=O)C(C)(C)c2ccccc21	51*	-1	45*	-11	59*	0	93*
COc1ccccc1C#Cc1cnc2c(c1)C(=O)N([C@H](C)CO)C[C@@H](C)[C@@H](CN(C)C(=O)c1ccc3c(c1)OCO3)O2	.	-1	-3	.	.	-5	.
COc1cc(/C=C2\SC(=S)N(NS(=O)(=O)c3ccccc3)C2=O)ccc1O	41*	-6	34	-5	39	-2	73*
CCN1C(=O)/C(=C2\SC(=S)N(c3c(C)n(C)n(-c4ccccc4)c3=O)C2=O)c2ccccc21	20	-2	27	7	37	22	.
O=[N+]([O-])c1ccc(N2CCN(S(=O)(=O)c3ccccc3)CC2)c2cccnc12	46*	-7	31	-5	52*	16	65*
COc1cc(/C=C2/SC(=S)N(c3c(C)n(C)n(-c4ccccc4)c3=O)C2=O)ccc1O	53*	-4	51*	-6	51*	18	92*
O=C1C=C(c2ccccc2)C[C@@H](c2ccc(Cl)cc2)C1	5	-8	1	-5	38	23	.
C/C=C/c1ccc(OCCCCN(C)Cc2ccccc2)c(OC)c1	51*	-6	8	-5	1	0	18
Cc1ccc(F)cc1C(=O)N1CCCCC1c1cc(C(=O)Nc2cccc(C#N)c2)no1 (centres undefined)	.	-7	6	.	.	10	.
O=C(CNc1cccc(Cl)c1)c1ccc(Cl)cc1	73*	-5	41*	-16	47	25	91*
COc1cc(OC)cc(C2=Cc3ccccc3C(CC(C)=O)N2c2ccc(C#CCCO)cc2)c1 (centres undefined)	.	-4	0	.	.	2	.
O=C(Nc1ccc(F)cc1)C(c1cccc(F)c1)N1CCN(CC(=O)N2CCCC2)CC1 (centres undefined)	.	-2	.	.	.	4	.
COc1ccc(NC(=O)/C(Cl)=C(/Cl)S(=O)Cc2ccccc2Cl)cn1 (centres undefined)	79*	.	.	-6	96*	.	104*
COc1ccc(CN(C(=O)/C=C/C(=O)c2ccc(OC)cc2O)C(C(=O)NC2CCCCC2)c2ccncc2)cc1 (centres undefined)	9	-1	5	-5	2	11	.
